According to ChEMBL document CHEMBL4689842, “EUbOPEN Chemogenomics Library wave 1” (2021):

Tested on: Fibroblast
Assay: Multiplex assay against human fibroblast
Type: toxicity, cell-based
In short: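 With compound added, live cells were imaged on a CQ1 microscope at 37°C and 5% CO2; staining with Hoechst33342, BioTracker Green Microtubule Cytoskeleton Dye, MitoTracker Red and Annexin V Alexa Fluor 680 had been done at seeding. The CellPathfinder machine-learning gating scheme split cells into Hoechst high-intensity objects or normal cells, normal cells into healthy, pyknosed or fragmented nuclei, and pyknosed cells into mitotic or apoptotic. The tubulin, mitochondrial-mass and membrane-permeability phenotypes are per cents of healthy-nucleus cells.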

[1] = 12 h, 1 µM, compound concentration 1 uM, replicate 1
[2] = 12 h, 1 µM, compound concentration 1 uM, replicate 2
[3] = 12 h, 10 µM, compound concentration 10 uM, replicate 1
[4] = 12 h, 10 µM, compound concentration 10 uM, replicate 2
[5] = 24 h, 1 µM, compound concentration 1 uM, replicate 1
[6] = 24 h, 1 µM, compound concentration 1 uM, replicate 2
[7] = 24 h, 10 µM, compound concentration 10 uM, replicate 1
[8] = 24 h, 10 µM, compound concentration 10 uM, replicate 2
[9] = 48 h, 1 µM, compound concentration 1 uM, replicate 1
[10] = 48 h, 1 µM, compound concentration 1 uM, replicate 2
[11] = 48 h, 10 µM, compound concentration 10 uM, replicate 1
[12] = 48 h, 10 µM, compound concentration 10 uM, replicate 2

COc1ncc(-c2ccc3nccc(-c4ccnnc4)c3c2)cc1NS(=O)(=O)c1ccc(F)cc1F [OMIPALISIB]
Population Apoptotic (%) [1]: 57% | Population Fragmented Nuclei (%) [1]: 21% | Population Healthy Nuclei (%) [1]: 49% | Population Hoechst High Intensity Objects (%) [1]: 12% | Population Membrane Permeable-Phenotype (%) [1]: 28% | Population Mitochondria Different-Phenotype (%) [1]: 2% | Population Mitotic Cells (%) [1]: 42% | Population Normal (%) [1]: 87% | Population Pyknosed Nuclei (%) [1]: 29% | Population Tubulin-Different-Phenotype (%) [1]: 51% | Total Cell Count [1]: 81 | Population Apoptotic (%) [2]: 50% | Population Fragmented Nuclei (%) [2]: 46% | Population Healthy Nuclei (%) [2]: 42% | Population Hoechst High Intensity Objects (%) [2]: 7% | Population Membrane Permeable-Phenotype (%) [2]: 16% | Population Mitochondria Different-Phenotype (%) [2]: 16% | Population Mitotic Cells (%) [2]: 50% | Population Normal (%) [2]: 92% | Population Pyknosed Nuclei (%) [2]: 11% | Population Tubulin-Different-Phenotype (%) [2]: 23% | Total Cell Count [2]: 51 | Population Apoptotic (%) [3]: 78% | Population Fragmented Nuclei (%) [3]: 20% | Population Healthy Nuclei (%) [3]: 38% | Population Hoechst High Intensity Objects (%) [3]: 18% | Population Membrane Permeable-Phenotype (%) [3]: 30% | Population Mitochondria Different-Phenotype (%) [3]: 6% | Population Mitotic Cells (%) [3]: 21% | Population Normal (%) [3]: 81% | Population Pyknosed Nuclei (%) [3]: 41% | Population Tubulin-Different-Phenotype (%) [3]: 73% | Total Cell Count [3]: 96 | Population Apoptotic (%) [4]: 65% | Population Fragmented Nuclei (%) [4]: 33% | Population Healthy Nuclei (%) [4]: 27% | Population Hoechst High Intensity Objects (%) [4]: 7% | Population Membrane Permeable-Phenotype (%) [4]: 11% | Population Mitochondria Different-Phenotype (%) [4]: 16% | Population Mitotic Cells (%) [4]: 34% | Population Normal (%) [4]: 92% | Population Pyknosed Nuclei (%) [4]: 39% | Population Tubulin-Different-Phenotype (%) [4]: 22% | Total Cell Count [4]: 77 | Population Apoptotic (%) [5]: 58% | Population Fragmented Nuclei (%) [5]: 30% | Population Healthy Nuclei (%) [5]: 53% | Population Hoechst High Intensity Objects (%) [5]: 10% | Population Membrane Permeable-Phenotype (%) [5]: 32% | Population Mitochondria Different-Phenotype (%) [5]: 2% | Population Mitotic Cells (%) [5]: 41% | Population Normal (%) [5]: 89% | Population Tubulin-Different-Phenotype (%) [5]: 42% | Total Cell Count [5]: 84 | Population Apoptotic (%) [6]: 33% | Population Fragmented Nuclei (%) [6]: 43% | Population Healthy Nuclei (%) [6]: 40% | Population Hoechst High Intensity Objects (%) [6]: 11% | Population Membrane Permeable-Phenotype (%) [6]: 24% | Population Mitochondria Different-Phenotype (%) [6]: 17% | Population Mitotic Cells (%) [6]: 66% | Population Normal (%) [6]: 88% | Population Pyknosed Nuclei (%) [6]: 16% | Population Tubulin-Different-Phenotype (%) [6]: 37% | Total Cell Count [6]: 50 | Population Apoptotic (%) [7]: 66% | Population Fragmented Nuclei (%) [7]: 25% | Population Healthy Nuclei (%) [7]: 49% | Population Hoechst High Intensity Objects (%) [7]: 20% | Population Membrane Permeable-Phenotype (%) [7]: 31% | Population Mitochondria Different-Phenotype (%) [7]: 11% | Population Mitotic Cells (%) [7]: 33% | Population Normal (%) [7]: 79% | Population Pyknosed Nuclei (%) [7]: 25% | Population Tubulin-Different-Phenotype (%) [7]: 80% | Total Cell Count [7]: 89 | Population Apoptotic (%) [8]: 80% | Population Fragmented Nuclei (%) [8]: 27% | Population Healthy Nuclei (%) [8]: 22% | Population Hoechst High Intensity Objects (%) [8]: 11% | Population Membrane Permeable-Phenotype (%) [8]: 35% | Population Mitochondria Different-Phenotype (%) [8]: 28% | Population Mitotic Cells (%) [8]: 20% | Population Normal (%) [8]: 88% | Population Pyknosed Nuclei (%) [8]: 49% | Population Tubulin-Different-Phenotype (%) [8]: 42% | Total Cell Count [8]: 81 | Population Apoptotic (%) [9]: 42% | Population Fragmented Nuclei (%) [9]: 40% | Population Healthy Nuclei (%) [9]: 48% | Population Hoechst High Intensity Objects (%) [9]: 16% | Population Membrane Permeable-Phenotype (%) [9]: 21% | Population Mitochondria Different-Phenotype (%) [9]: 12% | Population Mitotic Cells (%) [9]: 57% | Population Normal (%) [9]: 83% | Population Pyknosed Nuclei (%) [9]: 10% | Population Tubulin-Different-Phenotype (%) [9]: 37% | Total Cell Count [9]: 79 | Population Apoptotic (%) [10]: 0% | Population Fragmented Nuclei (%) [10]: 47% | Population Healthy Nuclei (%) [10]: 52% | Population Hoechst High Intensity Objects (%) [10]: 13% | Population Membrane Permeable-Phenotype (%) [10]: 35% | Population Mitochondria Different-Phenotype (%) [10]: 3% | Population Mitotic Cells (%) [10]: 0% | Population Normal (%) [10]: 86% | Population Pyknosed Nuclei (%) [10]: 0% | Population Tubulin-Different-Phenotype (%) [10]: 53% | Total Cell Count [10]: 61 | Population Apoptotic (%) [11]: 63% | Population Fragmented Nuclei (%) [11]: 34% | Population Healthy Nuclei (%) [11]: 50% | Population Hoechst High Intensity Objects (%) [11]: 17% | Population Membrane Permeable-Phenotype (%) [11]: 31% | Population Mitochondria Different-Phenotype (%) [11]: 14% | Population Mitotic Cells (%) [11]: 36% | Population Normal (%) [11]: 82% | Population Pyknosed Nuclei (%) [11]: 15% | Population Tubulin-Different-Phenotype (%) [11]: 82% | Total Cell Count [11]: 85 | Population Apoptotic (%) [12]: 0% | Population Fragmented Nuclei (%) [12]: 33% | Population Healthy Nuclei (%) [12]: 65% | Population Hoechst High Intensity Objects (%) [12]: 12% | Population Membrane Permeable-Phenotype (%) [12]: 20% | Population Mitochondria Different-Phenotype (%) [12]: 8% | Population Mitotic Cells (%) [12]: 100% | Population Normal (%) [12]: 87% | Population Pyknosed Nuclei (%) [12]: 1% | Population Tubulin-Different-Phenotype (%) [12]: 93% | Total Cell Count [12]: 86
